# ChEMBL document CHEMBL4689842, “EUbOPEN Chemogenomics Library wave 1” (2021)
# Tested on: HEK-293T
# Experiment: Multiplex assay against HEK293T;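 as to Population Tubulin-Different-Phenotype (%): share of the cells with healthy nuclei that show this phenotype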
# Format: toxicity, cell-based
# Conditions: human
# Procedure, shortened: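 Live cells were stained at seeding with Hoechst33342, BioTracker Green Microtubule Cytoskeleton Dye, MitoTracker Red and Annexin V Alexa Fluor 680. Following compound addition, they were imaged on a CQ1 microscope at 37°C and 5% CO2 and gated by CellPathfinder machine learning into Hoechst high-intensity objects or normal cells, with normal cells split into healthy, pyknosed or fragmented nuclei and pyknosed cells into mitotic or apoptotic. Tubulin, mitochondrial-mass and membrane-permeability phenotypes are per cents of healthy-nucleus cells.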
# [1] = 12 h, 1 µM, compound concentration 1 uM, replicate 1
# [2] = 12 h, 1 µM, compound concentration 1 uM, replicate 2
# [3] = 12 h, 10 µM, compound concentration 10 uM, replicate 1
# [4] = 12 h, 10 µM, compound concentration 10 uM, replicate 2
# [5] = 24 h, 1 µM, compound concentration 1 uM, replicate 1
# [6] = 24 h, 1 µM, compound concentration 1 uM, replicate 2
# [7] = 24 h, 10 µM, compound concentration 10 uM, replicate 1
# [8] = 24 h, 10 µM, compound concentration 10 uM, replicate 2
# [9] = 48 h, 1 µM, compound concentration 1 uM, replicate 1
# [10] = 48 h, 1 µM, compound concentration 1 uM, replicate 2
# [11] = 48 h, 10 µM, compound concentration 10 uM, replicate 1
# [12] = 48 h, 10 µM, compound concentration 10 uM, replicate 2
structure (smiles),measurement,setting,value
C[C@@H](Oc1cc(-n2cnc3ccc(CN4CCN(C)CC4)cc32)sc1C(N)=O)c1ccccc1C(F)(F)F [GSK-461364],Population Apoptotic (%),[1],62%
same,Population Fragmented Nuclei (%),[1],14%
same,Population Healthy Nuclei (%),[1],19%
same,Population Hoechst High Intensity Objects (%),[1],17%
same,Population Membrane Permeable-Phenotype (%),[1],5%
same,Population Mitochondria Different-Phenotype (%),[1],98%
same,Population Mitotic Cells (%),[1],37%
same,Population Normal (%),[1],82%
same,Population Pyknosed Nuclei (%),[1],65%
same,Population Tubulin-Different-Phenotype (%),[1],96%
same,Total Cell Count,[1],322
same,Population Apoptotic (%),[2],27%
same,Population Fragmented Nuclei (%),[2],10%
same,Population Healthy Nuclei (%),[2],33%
same,Population Hoechst High Intensity Objects (%),[2],4%
same,Population Membrane Permeable-Phenotype (%),[2],20%
same,Population Mitochondria Different-Phenotype (%),[2],60%
same,Population Mitotic Cells (%),[2],72%
same,Population Normal (%),[2],95%
same,Population Pyknosed Nuclei (%),[2],56%
same,Population Tubulin-Different-Phenotype (%),[2],71%
same,Total Cell Count,[2],142
same,Population Apoptotic (%),[3],80%
same,Population Fragmented Nuclei (%),[3],16%
same,Population Healthy Nuclei (%),[3],11%
same,Population Hoechst High Intensity Objects (%),[3],22%
same,Population Membrane Permeable-Phenotype (%),[3],7%
same,Population Mitochondria Different-Phenotype (%),[3],100%
same,Population Mitotic Cells (%),[3],19%
same,Population Normal (%),[3],77%
same,Population Pyknosed Nuclei (%),[3],71%
same,Population Tubulin-Different-Phenotype (%),[3],74%
same,Total Cell Count,[3],294
same,Population Apoptotic (%),[4],66%
same,Population Fragmented Nuclei (%),[4],11%
same,Population Healthy Nuclei (%),[4],14%
same,Population Hoechst High Intensity Objects (%),[4],10%
same,Population Membrane Permeable-Phenotype (%),[4],12%
same,Population Mitochondria Different-Phenotype (%),[4],75%
same,Population Mitotic Cells (%),[4],33%
same,Population Normal (%),[4],89%
same,Population Pyknosed Nuclei (%),[4],73%
same,Population Tubulin-Different-Phenotype (%),[4],62%
same,Total Cell Count,[4],187
same,Population Apoptotic (%),[5],66%
same,Population Fragmented Nuclei (%),[5],14%
same,Population Healthy Nuclei (%),[5],22%
same,Population Hoechst High Intensity Objects (%),[5],16%
same,Population Membrane Permeable-Phenotype (%),[5],0%
same,Population Mitochondria Different-Phenotype (%),[5],98%
same,Population Mitotic Cells (%),[5],33%
same,Population Normal (%),[5],83%
same,Population Pyknosed Nuclei (%),[5],62%
same,Population Tubulin-Different-Phenotype (%),[5],96%
same,Total Cell Count,[5],321
same,Population Apoptotic (%),[6],38%
same,Population Fragmented Nuclei (%),[6],8%
same,Population Healthy Nuclei (%),[6],43%
same,Population Hoechst High Intensity Objects (%),[6],3%
same,Population Membrane Permeable-Phenotype (%),[6],12%
same,Population Mitochondria Different-Phenotype (%),[6],54%
same,Population Mitotic Cells (%),[6],61%
same,Population Normal (%),[6],96%
same,Population Pyknosed Nuclei (%),[6],47%
same,Population Tubulin-Different-Phenotype (%),[6],75%
same,Total Cell Count,[6],154
same,Population Apoptotic (%),[7],81%
same,Population Fragmented Nuclei (%),[7],26%
same,Population Healthy Nuclei (%),[7],10%
same,Population Hoechst High Intensity Objects (%),[7],25%
same,Population Membrane Permeable-Phenotype (%),[7],4%
same,Population Mitochondria Different-Phenotype (%),[7],100%
same,Population Mitotic Cells (%),[7],18%
same,Population Normal (%),[7],74%
same,Population Pyknosed Nuclei (%),[7],63%
same,Population Tubulin-Different-Phenotype (%),[7],45%
same,Total Cell Count,[7],298
same,Population Apoptotic (%),[8],86%
same,Population Fragmented Nuclei (%),[8],12%
same,Population Healthy Nuclei (%),[8],25%
same,Population Hoechst High Intensity Objects (%),[8],5%
same,Population Membrane Permeable-Phenotype (%),[8],0%
same,Population Mitochondria Different-Phenotype (%),[8],97%
same,Population Mitotic Cells (%),[8],13%
same,Population Normal (%),[8],94%
same,Population Pyknosed Nuclei (%),[8],62%
same,Population Tubulin-Different-Phenotype (%),[8],63%
same,Total Cell Count,[8],207
same,Population Apoptotic (%),[9],66%
same,Population Fragmented Nuclei (%),[9],22%
same,Population Healthy Nuclei (%),[9],18%
same,Population Hoechst High Intensity Objects (%),[9],22%
same,Population Membrane Permeable-Phenotype (%),[9],2%
same,Population Mitochondria Different-Phenotype (%),[9],95%
same,Population Mitotic Cells (%),[9],33%
same,Population Normal (%),[9],77%
same,Population Pyknosed Nuclei (%),[9],59%
same,Population Tubulin-Different-Phenotype (%),[9],97%
same,Total Cell Count,[9],325
same,Population Apoptotic (%),[10],67%
same,Population Fragmented Nuclei (%),[10],10%
same,Population Healthy Nuclei (%),[10],60%
same,Population Hoechst High Intensity Objects (%),[10],2%
same,Population Membrane Permeable-Phenotype (%),[10],6%
same,Population Mitochondria Different-Phenotype (%),[10],53%
same,Population Mitotic Cells (%),[10],32%
same,Population Normal (%),[10],97%
same,Population Pyknosed Nuclei (%),[10],28%
same,Population Tubulin-Different-Phenotype (%),[10],76%
same,Total Cell Count,[10],191
same,Population Apoptotic (%),[11],77%
same,Population Fragmented Nuclei (%),[11],27%
same,Population Healthy Nuclei (%),[11],4%
same,Population Hoechst High Intensity Objects (%),[11],26%
same,Population Membrane Permeable-Phenotype (%),[11],11%
same,Population Mitochondria Different-Phenotype (%),[11],100%
same,Population Mitotic Cells (%),[11],22%
same,Population Normal (%),[11],73%
same,Population Pyknosed Nuclei (%),[11],68%
same,Population Tubulin-Different-Phenotype (%),[11],55%
same,Total Cell Count,[11],287
same,Population Apoptotic (%),[12],79%
same,Population Fragmented Nuclei (%),[12],12%
same,Population Healthy Nuclei (%),[12],31%
same,Population Hoechst High Intensity Objects (%),[12],10%
same,Population Membrane Permeable-Phenotype (%),[12],0%
same,Population Mitochondria Different-Phenotype (%),[12],98%
same,Population Mitotic Cells (%),[12],20%
same,Population Normal (%),[12],89%
same,Population Pyknosed Nuclei (%),[12],55%
same,Population Tubulin-Different-Phenotype (%),[12],56%
same,Total Cell Count,[12],204
CC[C@H](Nc1ncnc2[nH]cnc12)c1nc2cccc(F)c2c(=O)n1-c1ccccc1 [IDELALISIB],Population Apoptotic (%),[1],22%
same,Population Fragmented Nuclei (%),[1],18%
same,Population Healthy Nuclei (%),[1],46%
same,Population Hoechst High Intensity Objects (%),[1],14%
same,Population Membrane Permeable-Phenotype (%),[1],12%
same,Population Mitochondria Different-Phenotype (%),[1],15%
same,Population Mitotic Cells (%),[1],77%
same,Population Normal (%),[1],85%
same,Population Pyknosed Nuclei (%),[1],34%
same,Population Tubulin-Different-Phenotype (%),[1],29%
same,Total Cell Count,[1],588
same,Population Apoptotic (%),[2],10%
same,Population Fragmented Nuclei (%),[2],5%
same,Population Healthy Nuclei (%),[2],85%
same,Population Hoechst High Intensity Objects (%),[2],3%
same,Population Membrane Permeable-Phenotype (%),[2],11%
same,Population Mitochondria Different-Phenotype (%),[2],18%
same,Population Mitotic Cells (%),[2],89%
same,Population Normal (%),[2],96%
same,Population Pyknosed Nuclei (%),[2],9%
same,Population Tubulin-Different-Phenotype (%),[2],64%
same,Total Cell Count,[2],1315
same,Population Apoptotic (%),[3],18%
same,Population Fragmented Nuclei (%),[3],15%
same,Population Healthy Nuclei (%),[3],60%
same,Population Hoechst High Intensity Objects (%),[3],9%
same,Population Membrane Permeable-Phenotype (%),[3],4%
same,Population Mitochondria Different-Phenotype (%),[3],3%
same,Population Mitotic Cells (%),[3],81%
same,Population Normal (%),[3],91%
same,Population Pyknosed Nuclei (%),[3],23%
same,Population Tubulin-Different-Phenotype (%),[3],2%
same,Total Cell Count,[3],500
same,Population Apoptotic (%),[4],8%
same,Population Fragmented Nuclei (%),[4],8%
same,Population Healthy Nuclei (%),[4],86%
same,Population Hoechst High Intensity Objects (%),[4],2%
same,Population Membrane Permeable-Phenotype (%),[4],1%
same,Population Mitochondria Different-Phenotype (%),[4],10%
same,Population Mitotic Cells (%),[4],91%
same,Population Normal (%),[4],97%
same,Population Pyknosed Nuclei (%),[4],5%
same,Population Tubulin-Different-Phenotype (%),[4],7%
same,Total Cell Count,[4],1603
same,Population Apoptotic (%),[5],17%
same,Population Fragmented Nuclei (%),[5],14%
same,Population Healthy Nuclei (%),[5],67%
same,Population Hoechst High Intensity Objects (%),[5],10%
same,Population Membrane Permeable-Phenotype (%),[5],16%
same,Population Mitochondria Different-Phenotype (%),[5],12%
same,Population Mitotic Cells (%),[5],82%
same,Population Normal (%),[5],89%
same,Population Pyknosed Nuclei (%),[5],18%
same,Population Tubulin-Different-Phenotype (%),[5],48%
same,Total Cell Count,[5],613
same,Population Apoptotic (%),[6],8%
same,Population Fragmented Nuclei (%),[6],17%
same,Population Healthy Nuclei (%),[6],77%
same,Population Hoechst High Intensity Objects (%),[6],3%
same,Population Membrane Permeable-Phenotype (%),[6],28%
same,Population Mitochondria Different-Phenotype (%),[6],4%
same,Population Mitotic Cells (%),[6],91%
same,Population Normal (%),[6],96%
same,Population Pyknosed Nuclei (%),[6],4%
same,Population Tubulin-Different-Phenotype (%),[6],68%
same,Total Cell Count,[6],2065
same,Population Apoptotic (%),[7],18%
same,Population Fragmented Nuclei (%),[7],11%
same,Population Healthy Nuclei (%),[7],77%
same,Population Hoechst High Intensity Objects (%),[7],5%
same,Population Membrane Permeable-Phenotype (%),[7],8%
same,Population Mitochondria Different-Phenotype (%),[7],4%
same,Population Mitotic Cells (%),[7],81%
same,Population Normal (%),[7],94%
same,Population Pyknosed Nuclei (%),[7],10%
same,Population Tubulin-Different-Phenotype (%),[7],7%
same,Total Cell Count,[7],587
same,Population Apoptotic (%),[8],3%
same,Population Fragmented Nuclei (%),[8],29%
same,Population Healthy Nuclei (%),[8],68%
same,Population Hoechst High Intensity Objects (%),[8],3%
same,Population Membrane Permeable-Phenotype (%),[8],5%
same,Population Mitochondria Different-Phenotype (%),[8],1%
same,Population Mitotic Cells (%),[8],96%
same,Population Normal (%),[8],96%
same,Population Pyknosed Nuclei (%),[8],2%
same,Total Cell Count,[8],2772
